The source made the active and inactive calls. The rule behind the calls is not given here.
Key:
Homo sapiens [1] = organism: Homo sapiens; assay: Inhibition of sodium/potassium pump in human primary bronchial epithelial cells assessed as effect on short-circuit current at 10 uM after 10 mins by voltage clamp method
How it was run: (§1)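 Primary human bronchial epithelial cells grown at air-liquid interface, mounted in Ussing chambers in symmetrical HCO3−-buffered solutions (95% O2/5% CO2, 37 °C), with Ag/AgCl electrodes. After 10 min preincubation with 10 µM compound, sequential additions were 20 µM amiloride, 20 µM forskolin, 10 µM CFTRinh-172 and 100 µM ATP. Traces represent two to four experiment sets.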

[2] = target: Cystic fibrosis transmembrane conductance regulator (Homo sapiens, UniProt P13569); assay: Activation of human CFTR expressed in forskolin-stimulated basolateral membrane permeabilized FRT cells co-expressing YFP assessed as increase in short-circuit current by voltage clamp method; assay type: cell-based
How it was run: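 Ussing chamber with FRT cells co-expressing human wild-type CFTR and YFP. Basolateral side had HCO3−-buffered solution and the apical side half-Cl− solution. The basolateral membrane was permeabilized with 250 µg/mL amphotericin B. Solutions were gassed with 95% O2/5% CO2 at 37 °C. A low forskolin concentration was added first, then cumulative compound additions, then maximal forskolin and 10 µM CFTRinh-172; n = 3.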

HT-29 [3] = assay: Inhibition of iodide influx in human HT-29 cells expressing YFP at 10 uM measured after 10 mins for 2 to 12 sec in presence of ATP by fluorescence assay; assay type: functional, cell-based
How it was run: (§2)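 HT-29 cells expressing YFP halide sensor, 10 μM compound, for non-TMEM16A calcium-activated chloride channel. Plate reader fluorescence quenching after iodide addition (activation) or iodide plus ATP addition (inhibition); initial rate of iodide influx computed as linear measure of channel function. Representative of two to four experiment sets.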

[4] = Elevation of forskolin-stimulated cAMP level in Fischer rat thyroid cells co-expressing YFP and human CFTR at 10 uM incubated for 10 mins by immunoassay; assay type: ADME, cell-based; conditions: thyroid cell
How it was run: (§3)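 FRT cells expressing wild-type CFTR in 12-well plates, PBS-washed, incubated 10 min with 10 μM compound without or with 90 nM forskolin; references were forskolin alone (90 nM, 20 μM) and 20 μM forskolin + 100 μM IBMX. Lysates assayed for cAMP by immunoassay; mean ± SEM, n = 4.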

HT-29 [5] = assay: Increase of iodide influx in human HT-29 cells expressing YFP at 10 uM measured after 10 mins for 2 to 12 sec by fluorescence assay; assay type: functional, cell-based; how it was run: as §2
[6] = Elevation of cAMP level in Fischer rat thyroid cells co-expressing YFP and human CFTR at 10 uM incubated for 10 mins by immunoassay; assay type: ADME, cell-based; conditions: thyroid cell; how it was run: as §3
Mus musculus = assay: Induction of tear secretion in mouse assessed as minimum compound concentration required to show maximum effect administered as single topical dose at 1 to 3 hrs post dose by phenol red thread test; assay type: functional
How it was run: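 Dose-response in mice: single ocular doses of varied amounts (down to 25 pmol) in 2.5 μL ophthalmic vehicle to both eyes, vehicle control. Tear volume by phenol red thread (10 s, lateral canthus, isoflurane anesthesia) before and at timed points after dosing; 5 mice, 10 eyes per condition.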

Homo sapiens [7] = organism: Homo sapiens; assay: Inhibition of calcium-activated chloride channel in human primary bronchial epithelial cells assessed as inhibition of ATP-induced short-circuit current at 10 uM preincubated for 10 mins followed by ATP addition by voltage clamp method; how it was run: as §1
[8] = Solubility of the compound in phosphate buffered solution; assay type: physicochemical
[9] = Cytotoxicity against Fischer rat thyroid cells assessed as effect on cell survival up to 10 uM after 8 hrs by alamar blue assay; assay type: cell-based
How it was run: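 FRT cells cultured overnight, then incubated 8 h with compound up to 10 μM; 33% DMSO as positive control. Viability read by Alamar Blue; mean ± SEM, n = 8.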

[10] = Elevation of cytoplasmic calcium level in Fischer rat thyroid cells co-expressing YFP and human CFTR at 10 uM incubated for 5 mins by fluo-4 dye based fluorescence assay; assay type: ADME; conditions: thyroid cell
How it was run: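 FRT cells in 96-well plates loaded with Fluo-4 NW, pretreated 5 min with 10 μM compound or control; 100 μM ATP added as calcium agonist. Fluorescence followed in plate reader with syringe pumps. Representative of two to four experiment sets.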

[11] = target: T1, Anoctamin-1 (Homo sapiens) (UniProt Q5XXA6); assay: Inhibition of human TMEM16A expressed in FRT cells co-expressing YFP assessed as decrease in iodide influx at 10 uM measured after 10 mins for 2 to 12 sec in presence of ATP by fluorescence assay; assay type: cell-based
T1 sequence (whole entry): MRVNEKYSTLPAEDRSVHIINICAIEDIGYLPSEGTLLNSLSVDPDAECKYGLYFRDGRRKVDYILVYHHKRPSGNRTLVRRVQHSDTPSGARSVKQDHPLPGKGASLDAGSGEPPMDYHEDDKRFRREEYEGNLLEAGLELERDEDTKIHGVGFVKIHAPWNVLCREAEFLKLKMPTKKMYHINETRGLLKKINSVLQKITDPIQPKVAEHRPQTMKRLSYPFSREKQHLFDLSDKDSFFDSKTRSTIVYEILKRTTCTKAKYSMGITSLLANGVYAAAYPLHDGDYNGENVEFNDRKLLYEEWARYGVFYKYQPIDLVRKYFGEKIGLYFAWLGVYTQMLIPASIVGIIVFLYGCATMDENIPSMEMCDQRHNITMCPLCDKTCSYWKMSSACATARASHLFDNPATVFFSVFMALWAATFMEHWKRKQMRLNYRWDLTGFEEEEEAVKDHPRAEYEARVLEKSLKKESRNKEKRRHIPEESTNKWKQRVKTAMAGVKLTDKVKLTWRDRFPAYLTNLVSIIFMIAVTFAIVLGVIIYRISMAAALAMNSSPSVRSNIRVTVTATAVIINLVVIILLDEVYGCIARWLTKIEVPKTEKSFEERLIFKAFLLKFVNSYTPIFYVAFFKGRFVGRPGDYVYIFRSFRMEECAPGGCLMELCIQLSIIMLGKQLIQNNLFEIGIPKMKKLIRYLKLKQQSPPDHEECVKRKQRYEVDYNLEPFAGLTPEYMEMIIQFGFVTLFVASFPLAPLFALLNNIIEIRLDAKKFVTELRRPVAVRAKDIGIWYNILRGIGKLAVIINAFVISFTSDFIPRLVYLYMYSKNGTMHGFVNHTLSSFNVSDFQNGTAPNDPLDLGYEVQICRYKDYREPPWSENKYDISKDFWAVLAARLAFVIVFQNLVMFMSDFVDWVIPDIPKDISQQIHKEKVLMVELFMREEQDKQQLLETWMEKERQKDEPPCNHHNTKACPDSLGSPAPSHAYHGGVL
How it was run: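 FRT cells stably coexpressing TMEM16A and YFP-H148Q; compound at 10 μM. Fluorescence quenching read in plate reader after iodide addition (activation) or iodide plus ATP addition (inhibition); initial rate of iodide influx computed as linear measure of channel function. Representative of two to four experiment sets.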

[12] = Metabolic stability in rat hepatic microsomes assessed as parent compound remaining at 5 uM after 60 mins in presence of NADPH by LC-MS analysis; assay type: ADME, Microsome; conditions: liver microsomes, read-out: Stability
How it was run: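 Compound at 5 μM incubated at 37 °C with rat liver microsomes (1 mg/mL) in potassium phosphate buffer with 1 mM NADPH; quenched with ice-cold EtOAc, centrifuged, supernatant analysed by LC/MS (C18, water/acetonitrile with 0.1% formic acid gradient, UV 254 nm) for parent remaining; mean ± SEM, n = 3.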

Cystic fibrosis transmembrane conductance regulator, sequence (P13569 whole entry, looked up): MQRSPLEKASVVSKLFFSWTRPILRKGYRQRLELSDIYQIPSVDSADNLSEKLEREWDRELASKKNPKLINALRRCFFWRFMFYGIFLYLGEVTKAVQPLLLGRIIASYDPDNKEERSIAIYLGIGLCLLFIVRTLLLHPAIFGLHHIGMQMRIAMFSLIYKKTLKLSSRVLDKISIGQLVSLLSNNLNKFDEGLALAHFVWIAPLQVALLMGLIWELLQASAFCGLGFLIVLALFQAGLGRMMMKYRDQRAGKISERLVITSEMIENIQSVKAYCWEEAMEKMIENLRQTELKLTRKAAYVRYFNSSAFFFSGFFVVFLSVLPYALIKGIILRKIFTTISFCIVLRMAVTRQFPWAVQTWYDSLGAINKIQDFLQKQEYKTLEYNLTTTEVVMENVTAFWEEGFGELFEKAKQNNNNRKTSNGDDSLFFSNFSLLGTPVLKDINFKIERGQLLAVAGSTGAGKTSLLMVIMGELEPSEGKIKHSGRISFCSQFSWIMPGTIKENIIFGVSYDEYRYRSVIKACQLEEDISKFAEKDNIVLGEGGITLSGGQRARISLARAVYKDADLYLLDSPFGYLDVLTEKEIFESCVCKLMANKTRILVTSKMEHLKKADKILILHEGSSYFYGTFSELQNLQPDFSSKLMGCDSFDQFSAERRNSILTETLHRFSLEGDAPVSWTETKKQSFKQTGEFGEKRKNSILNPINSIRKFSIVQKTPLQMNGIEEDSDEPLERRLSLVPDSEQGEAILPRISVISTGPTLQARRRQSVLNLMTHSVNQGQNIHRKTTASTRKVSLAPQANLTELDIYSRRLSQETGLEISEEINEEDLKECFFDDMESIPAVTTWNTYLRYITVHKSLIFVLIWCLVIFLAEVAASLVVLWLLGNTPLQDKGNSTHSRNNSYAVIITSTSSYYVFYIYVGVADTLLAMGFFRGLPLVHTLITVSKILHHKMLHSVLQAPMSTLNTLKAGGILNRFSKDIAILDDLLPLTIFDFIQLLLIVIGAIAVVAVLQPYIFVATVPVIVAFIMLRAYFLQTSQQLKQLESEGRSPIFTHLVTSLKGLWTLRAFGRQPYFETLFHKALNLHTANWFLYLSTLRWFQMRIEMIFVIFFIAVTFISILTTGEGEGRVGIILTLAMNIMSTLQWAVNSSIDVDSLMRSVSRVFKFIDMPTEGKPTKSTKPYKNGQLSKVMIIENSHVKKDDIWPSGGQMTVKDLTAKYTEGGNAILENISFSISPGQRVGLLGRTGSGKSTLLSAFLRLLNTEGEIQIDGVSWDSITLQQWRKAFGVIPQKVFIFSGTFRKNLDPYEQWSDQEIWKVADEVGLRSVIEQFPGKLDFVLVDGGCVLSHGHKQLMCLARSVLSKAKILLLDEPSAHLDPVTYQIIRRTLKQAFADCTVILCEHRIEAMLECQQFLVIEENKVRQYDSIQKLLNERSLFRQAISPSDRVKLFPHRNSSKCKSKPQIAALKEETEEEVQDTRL

| SMILES | inhibition (Homo sapiens [1]) | Activity [2] | inhibition (HT-29 [3]) | Activity [4] | Activity (HT-29 [5]) | Activity [6] | Activity (Mus musculus) [pmol] | inhibition (Homo sapiens [7]) | solubility [8] [µM] | Activity [9] | Activity [10] | inhibition [11] | remaining at 1 h, 5 µM [12] [%] |
| --- | --- | --- | --- | --- | --- | --- | --- | --- | --- | --- | --- | --- | --- |
| CNc1nc(Nc2ccccc2)nc(OCC(F)(F)C(F)F)n1 | inactive | Dose-dependent effect | inactive | Non-Toxic | inactive | Non-Toxic | 25 | inactive | ≤ 10 | Non-Toxic | Non-Toxic | inactive |  |
| CCN(CC)c1nc(Nc2ccc3ncsc3c2)nc(OC(C(F)(F)F)C(F)(F)F)n1 | inactive | Dose-dependent effect | inactive | Non-Toxic | inactive | Non-Toxic |  | inactive | ≤ 10 | Non-Toxic | Non-Toxic | inactive | 60 |

— ChEMBL document CHEMBL3997791, “Nanomolar-Potency Aminophenyl-1,3,5-triazine Activators of the Cystic Fibrosis Transmembrane Conductance Regulator (CFTR) Chloride Channel for Prosecretory Therapy of Dry Eye Diseases” (J Med Chem, 2017)
